Source: ChEMBL document CHEMBL4334447, “Discovery of 4-Aminoquinoline-3-carboxamide Derivatives as Potent Reversible Bruton's Tyrosine Kinase Inhibitors for the Treatment of Rheumatoid Arthritis” (J Med Chem, 2019)
Values after ≈ are worked out from the molar mass of the structure shown.

Legend:
[1] = Kinetic aqueous solubility of the compound in pH 7.4 phosphate buffered saline incubated for 24 hrs under shaking condition by HPLC analysis; type: physicochemical; conditions: read-out: Kinetic_solubility
Procedure, shortened: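 Dry powder shaken 24 h at 25 °C in 0.1 M phosphate buffer, pH 7.4, then filtered through a 0.45 µm membrane. Concentration determined by HPLC against a standard of the compound in DMSO. Mean of three separate assays in triplicate.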

[2] = biological target: Tyrosine-protein kinase BTK (Homo sapiens, UniProt Q06187); experiment: Reversible inhibition of FAM-labeled peptide binding to full-length human N-terminal GST-tagged BTK (2 to 659 residues) expressed in baculovirus infected Sf21 insect cells at preincubated for 10 mins followed by FAM-labeled peptide addition and measured by off-chip mobility shift assay
Chain of Tyrosine-protein kinase BTK (Q06187 whole entry, the tested form may be a part): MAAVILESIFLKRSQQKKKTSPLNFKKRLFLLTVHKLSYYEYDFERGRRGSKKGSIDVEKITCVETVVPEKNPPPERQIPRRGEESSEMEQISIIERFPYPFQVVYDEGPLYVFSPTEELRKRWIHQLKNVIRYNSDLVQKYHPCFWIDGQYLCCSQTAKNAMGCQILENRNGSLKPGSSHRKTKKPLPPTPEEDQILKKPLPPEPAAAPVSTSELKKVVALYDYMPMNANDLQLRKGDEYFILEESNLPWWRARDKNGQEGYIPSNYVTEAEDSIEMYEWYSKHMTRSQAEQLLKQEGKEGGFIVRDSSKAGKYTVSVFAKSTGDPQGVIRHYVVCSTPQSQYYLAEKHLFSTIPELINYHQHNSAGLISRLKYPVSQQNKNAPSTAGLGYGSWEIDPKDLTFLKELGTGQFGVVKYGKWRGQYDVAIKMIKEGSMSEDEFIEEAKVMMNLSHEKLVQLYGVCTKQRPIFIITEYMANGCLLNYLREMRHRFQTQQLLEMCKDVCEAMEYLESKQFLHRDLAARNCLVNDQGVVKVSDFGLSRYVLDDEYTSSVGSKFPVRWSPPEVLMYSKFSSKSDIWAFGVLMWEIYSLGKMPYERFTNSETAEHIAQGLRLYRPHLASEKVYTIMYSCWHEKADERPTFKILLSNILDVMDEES

solubility kinetic at 24 h [1] [µg/mL]	IC50 [2] [nM]	Structure (SMILES)
5.2 (≈ 15.5 µM)	11.6	Cc1cc2cn[nH]c2cc1-c1ccc(F)c2c(N)c(C(N)=O)cnc12
< 0.05	–	Cc1cc2cn[nH]c2cc1-c1cccc2c(N)c(C(N)=O)nnc12
